Hits are enriched below; roughly 9% of the tested compounds scored in any of these assays.
M1 antag: antagonists of rat M1 muscarinic receptor; B-score at 10 µM; CHO-M1 cells, Fluo-4 calcium, ACh EC80 antagonist mode; stronger effect = lower value; AID 628, 2007; Muscarinic acetylcholine receptor M1 (Rattus norvegicus), P08482; 64,000 compounds, 3.4% hits;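 active = calcium fluorescence response, raw or row-and-column corrected B-score, differing from the plate sample mean either way at a set confidence level, mostly lower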
mHtt clearance: clearance of mutant huntingtin inclusions, primary screen, imaging, HeLa Exon1htt(103Q)mCFP, confocal imaging; aggregate imaging; zero = plate's median compound well; inhibition, % at 1.5 µM; 47,000 compounds, 0.42% hits; AID 853, 2007;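 active = inhibition of aggregate fluorescence above about 70%, also judged a hit by eye on the cell image, limit read from the data, passing the limit was not always enough; inconclusive = no rule stated for this call; inactive = not judged a hit on image review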;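 note: cells exposed to compound for three days before fixation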
AP ELISA ortho: alternative complement pathway inhibitors, primary screen, biochemical, ELISA, human serum, orthogonally pooled compounds. 62,000 compounds, 0.08% hits. inhibition, % at 5 µM. LPS-coated ELISA, C3 deposition; tested in compound mixtures;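 active = inhibition above 30% in each of the two pooled mixtures holding the compound, so the lower value exceeds 30%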;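 note: 0% = serum in Mg-EGTA without compound and 100% = EDTA serum blank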
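Medium: diluted human serum in Mg2+-EGTA GVB++. Assay system: human serum complement alternative pathway, C3 deposition onto LPS. Also added: Plate-bound LPS. Technique: Anti-C3 ELISA, OD 450 nm. Measure: percent inhibition. Incubation: 1 h at 37 °C. Dosing: 5 µM each compound, pools of ten, 50 µM per pool.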
D1 allo mod: D1 CRE-luciferase signal change, two-sided – cell-based, HEK293 D1, dopamine EC30, D1 allosteric modulator project, primary screen; AID 641, 2007; D(1A) dopamine receptor (Homo sapiens), P21728; B-score at 10 µM; 58,000 compounds, 5.9% hits; dopamine EC30 potentiation; actives deviate in either direction;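 active = luminescence count or its row- and column-corrected plate score outside the 99.7% band of the plate's sample wells, on either side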
M1 ag: M1 muscarinic receptor agonists, primary screen, CHO-M1 cells, Fluo-4 calcium, agonist mode; 64,000 compounds, 3% hits; AID 626, 2007; Muscarinic acetylcholine receptor M1; Fluo-4 calcium fluorescence; stronger effect = higher value; B-score at 10 µM;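 active = fluorescence rise, raw or as B-score row- and column-corrected plate score, outside the 99.7% band of its plate's samples, either direction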
M1 ag confirm: rat M1 muscarinic receptor agonists, confirmation, CHO-M1 cells, Fluo-4 calcium, duplicate retest; shares compounds with M1 ag; Fluo-4 calcium fluorescence, agonist mode; actives lie on both sides; fluorescence change (max-min) at 10 µM; 1,700 compounds, 19% hits; AID 1488, 2009;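 active = fluorescence change differs from the solvent-only DMSO control mean at a set confidence level in both duplicate runs; inconclusive = differs from solvent-only control mean in just one of two runs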;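 note: an EC20 dose of acetylcholine follows compound addition during the same imaging run; raw fluorescence intensity difference in instrument units with no normalization to controls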
M4 ag counter: agonist activity at rat M4 receptor, confirmation, counter-screen for M1 allosteric modulator project, cell-based, agonist mode | CHO M4/Gqi5 cells, Fluo-4 calcium fluorescence; actives lie on both sides | fluorescence change (max-min) at 10 µM | 1,700 compounds, 9% hits | AID 1741, 2009 | shares compounds with M1 ag;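 active = fluorescence change differing from the plate's solvent-only control wells at 99.7% confidence in both duplicates, whether higher or lower; inconclusive = differs from solvent controls in only one of two duplicates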
Target sequence (P08485 whole entry, looked up): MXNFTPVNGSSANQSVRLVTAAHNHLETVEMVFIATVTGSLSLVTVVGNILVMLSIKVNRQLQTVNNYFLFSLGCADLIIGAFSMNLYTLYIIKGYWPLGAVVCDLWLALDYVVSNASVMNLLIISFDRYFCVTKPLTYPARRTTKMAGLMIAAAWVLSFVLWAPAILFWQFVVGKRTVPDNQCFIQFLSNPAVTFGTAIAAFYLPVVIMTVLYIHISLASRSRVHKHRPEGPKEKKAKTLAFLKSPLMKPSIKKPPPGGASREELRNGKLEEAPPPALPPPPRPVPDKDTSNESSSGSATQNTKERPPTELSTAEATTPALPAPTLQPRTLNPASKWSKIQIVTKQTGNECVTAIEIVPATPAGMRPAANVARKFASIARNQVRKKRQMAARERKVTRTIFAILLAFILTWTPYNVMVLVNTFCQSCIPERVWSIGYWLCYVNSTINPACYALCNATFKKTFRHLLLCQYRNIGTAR
Active calls of the source: *; ? = inconclusive; nt = no result given.

SMILES | M1 antag | mHtt clearance | AP ELISA ortho | D1 allo mod | M1 ag | M1 ag confirm | M4 ag counter
Cc1c(Cc2ccccc2)sc(N)c1C(N)=O | -0.074 | -113 | 0 | 0.57 | 8.8* | 0.13 | -26
CSCC[C@H](NC(=O)NCc1ccc(F)cc1)C(=O)O | 0.51 | -16 | 7 | 0.16 | -1.3 | nt | nt
Cc1ccc(C(=O)OCc2cn3ccccc3n2)cc1 | -0.57 | nt | 12 | 1.8 | 0.12 | nt | nt
CC(C)NC(=O)c1cnc(N2CCN(c3ccccn3)CC2)c2ccccc12 | 0.095 | nt | 1 | -0.72 | 5.8* | -18 | -29
COc1cc2nc(NCC3CCCO3)n3nc(-c4cccnc4)nc3c2cc1OC (centres undefined) | -3.9* | 24 | -7 | -2.2 | 2.9* | ? | -39
FC(F)(F)c1nc2ncc(Cl)cc2[nH]1 | -0.27 | nt | 21 | -0.46 | -1.1 | nt | nt
CC(=O)Nc1cccc(NC(=O)C2CC(=O)N(c3ccc(C)cc3)C2)c1 (centres undefined) | 0.85 | -69 | 4 | -0.028 | 3.1* | -19 | -53
CC(C)OCCCn1c(=NC(=O)c2ccncc2)c(C#N)cc2c(=O)n3ccccc3nc21 | -1.6 | nt | 38* | 0.34 | 25* | 219* | ?
O=S(=O)(c1cccc(S(=O)(=O)N2CCC(N3CCCCC3)CC2)c1)N1CCOCC1 | -1.8 | -30 | 9 | -0.072 | 5.9* | -14 | -18
Cc1nnc(N2C(=O)c3oc4ccccc4c(=O)c3C2c2ccco2)s1 (centres undefined) | -0.25 | nt | 7 | -0.79 | 3* | ? | -44
Cn1c(=O)[nH]c2cc(Cl)cnc21 | 0.057 | -6 | nt | nt | 9.1* | 34 | -5.4
CCCCN(CC)CCCNC(=O)c1cc2c(=O)n(C)c3ccccc3c2n1C | -1.4 | 42 | 1 | 0.23 | 0.018 | nt | nt
CCn1c(SCC(=O)Nc2cccc(NC(=O)c3ccco3)c2)nnc1-c1cccs1 | -0.74 | nt | -8 | 1.2 | 4.2* | -10 | -34
CCCCC(=O)Nc1ccc2oc(-c3ccncc3)nc2c1 | 0.098 | 39 | 4 | 0.43 | 2.5* | ? | -49
Cc1cc(NC(=O)c2cnn3c(C(F)F)cc(-c4ccccc4)nc23)no1 | 0.04 | -140 | -14 | 1.9 | -0.55 | nt | nt
Cc1cc(C)c(Cn2c(=O)n(CCCC(=O)NCc3ccco3)c(=O)c3ccccc32)c(C)c1 | 0.039 | -20 | 13 | 0.34 | -0.8 | nt | nt
COc1cccc(OC)c1OCCCCCc1c(C)n[nH]c1C | -0.087 | -7 | -4 | -0.63 | 3* | -17 | -44
CCn1c(CSc2nnc(-c3ccc4c(c3)OCO4)o2)nc2cc(S(=O)(=O)N(C)C)ccc21 | nt | nt | 17 | nt | nt | nt | nt
CCC(C)(C)n1nnnc1CN(Cc1cc2cc(OC)ccc2[nH]c1=O)C1CCCC1 | -0.28 | nt | 9 | nt | 2.6* | -3.2 | -17
S=C1N(c2ccccc2)C(c2cccc3ccccc23)N2CCCN12 (centres undefined) | nt | 21 | nt | nt | nt | nt | nt
O=C(NCCSCc1ccccc1)c1ccc(C2SCC(=O)N2Cc2ccccc2)cc1 (centres undefined) | nt | 15 | nt | nt | nt | nt | nt
c1nnc(NC2=NCCCCC2)s1 | -0.74 | nt | 0 | 0.17 | -1.4 | nt | nt
Cc1ccc(/C(C#N)=C\c2cn(C)c3ccccc23)cc1 | -0.4 | 15 | -3 | 1.6 | -2.7* | -11 | -28
O=C(CSc1nnc(-c2cccs2)o1)c1cccs1 | 0.14 | 27 | -8 | -0.29 | -1.7 | nt | nt
C=C(C)C(=O)Nc1ccc(OC(F)(F)C(F)F)c(NC(=O)C(=C)C)c1 | nt | -13 | nt | nt | nt | nt | nt
